Data: PubChem BioAssay AID493082 (Broad Institute, 2011)
Results filed as inconclusive are left out. Calls of active or inactive are those of the source.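 How the source made its calls: active means compounds whose fitted half-maximal growth inhibition concentration is at most ten times the top valid dose; inconclusive means flat curve with 30 to 70% inhibition, or poor fit; inactive means the rest.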

Tested on: C. albicans CaCi-8 + fluconazole, Alamar Blue growth, 48 h
Assay: growth inhibition of drug-resistant Candida albicans, dose response, Alamar Blue, 48 h, dry powder (AID 493082)
Details: not given
Outline: (§1)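 system = C. albicans CaCi-8, fluconazole-resistant clinical isolate | buffer or medium = RPMI 1640 defined medium, MOPS, glucose, uridine | probe or stimulus = fluconazole co-treatment at 8 µg/mL alongside compound | schedule = 48 h static 37 °C compound exposure, 2 h Alamar Blue | detection = Alamar Blue fluorescence, Ex 544/Em 590 nm | read-out = fungal growth or viability, lower signal indicating inhibition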
In the case of `COC(=O)Cn1nc(-c2ccccc2C)c2ccccc21`, the AC50 is reported as 8.07 µM.
Compound `O=C(Cn1c2ccccc2c2nc3n(c(=O)c21)CCS3)N1CCCC1` has an AC50 of 3.83 µM.
For `COC(=O)Cn1nc(-c2cccc(F)c2)c2ccccc21`, the AC50 was 14 µM.
`CCN(CC)C(=O)Cn1c2ccccc2c2nc3n(c(=O)c21)CCS3` showed an AC50 of 10 µM.
`O=C(Cn1c2ccc(F)cc2c2nc3n(c(=O)c21)CCS3)N1CCCC1` gave an AC50 of 0.907 µM.
In the case of `COC(=O)Cn1nc(I)c2ccccc21`, the AC50 is reported as 18.8 µM.
`COC(=O)Cn1nc(-c2ccc(C#N)cc2)c2ccccc21` gave an AC50 of 20 µM.
Compound `O=C(Cn1c2ccccc2c2nc3n(c(=O)c21)CCS3)N1CCOCC1` has an AC50 of 7.67 µM.
In the case of `COC(=O)Cn1nc(-c2ccccc2)c2ccccc21`, the AC50 is reported as 2.33 µM.
`O=C(Cn1c2ccccc2c2nc3n(c(=O)c21)CCS3)N1CCCCC1` showed an AC50 of 4.91 µM.
`COC(=O)Cn1c(-c2ccccc2)nc2ccccc21` showed an AC50 of 16.7 µM.
With `COC(=O)Cn1nc(-c2ccc(F)cc2)c2ccccc21` the AC50 was 16.1 µM.
Work on `CC1CCN(C(=O)Cn2c3ccccc3c3nc4n(c(=O)c32)CCS4)CC1` yielded an AC50 of 2.06 µM.

Tested on: not listed separately
Assay: as above
Details: C. albicans CaCi-8 + fluconazole, Alamar Blue growth, 48 h; at 26 µM (top of the series)
Outline: as §1
In the case of `O=C(Cn1c2ccccc2c2ccncc21)N1CCCCC1`, the activity change, negative = inhibition is reported as -24.1% (inactive).
In the case of `COC(=O)Cn1nc(-c2ccccc2)c2cccc(C(F)(F)F)c21`, the activity change, negative = inhibition is reported as -12% (inactive).
With `O=C(O)Cn1nc(-c2ccccc2)c2ccccc21` the activity change, negative = inhibition was -8.51% (inactive).
With `O=C1OCCC1n1nc(-c2ccccc2)c2ccccc21` (centres undefined) the activity change, negative = inhibition was -19.7% (inactive).
For `CCCCn1nc(-c2ccccc2)c2ccccc21`, the activity change, negative = inhibition was 19.1% (inactive).
For `CCN(CC)C(=O)Cn1c2ccc(F)cc2c2nc3n(c(=O)c21)CCS3`, the activity change, negative = inhibition was 24.6% (inactive).
With `COC(=O)Cn1nc(-c2ccccc2)c2ccc(C(F)(F)F)cc21` the activity change, negative = inhibition was -34.9% (inactive).
For `COC(=O)C(C)(C)n1nc(-c2ccccc2)c2ccccc21`, the activity change, negative = inhibition was -6.76% (inactive).
With `O=C(Cn1c2ccc(F)cc2c2nc3n(c(=O)c21)CCS3)N1CCCCCC1` the activity change, negative = inhibition was 3.17% (inactive).
With `O=C(Cn1nc(-c2ccccc2)c2ccccc21)OC1CCC1` the activity change, negative = inhibition was -21.3% (inactive).
In the case of `O=C(Cn1c2ccc(F)cc2c2nc3n(c(=O)c21)CCS3)N1CCCCC1`, the activity change, negative = inhibition is reported as 12.2% (inactive).
